Bioassay records: PubChem BioAssay, several laboratories
This is a sample that favours compounds with a hit; in the whole collection about 9% have one here.
mHtt clearance: compounds clearing mutant huntingtin protein | HeLa Exon1htt(103Q)mCFP, aggregate imaging; zero = plate's median compound well | inhibition, % at 1.5 µM | AID 853 | 0.42% of 47,000 active;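 active = inhibition of aggregate fluorescence above about 70%, also judged a hit by eye on the cell image, limit read from the data, passing the limit was not always enough; inconclusive = no rule stated for this call; inactive = not judged a hit on image review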;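 note: cells exposed to compound for three days before fixation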
M1 ag: agonists of M1 muscarinic receptor | CHO-M1 cells, Fluo-4 calcium fluorescence, agonist mode; active compounds read high | B-score at 10 µM | 3% of 64,000 active;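 active = fluorescence rise, raw or as B-score row- and column-corrected plate score, outside the 99.7% band of its plate's samples, either direction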
AP complement: alternative pathway complement inhibition, orthogonal assay; Human serum alternative complement pathway, LPS-coated ELISA, C3 deposition; tested in compound mixtures; 0.08% of 62,000 active; inhibition, % at 5 µM;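 active = inhibition above 30% in each of the two pooled mixtures holding the compound, so the lower value exceeds 30%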;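 note: 0% = serum in Mg-EGTA without compound and 100% = EDTA serum blank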
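Test system – human serum alternative complement pathway, C3 deposition on LPS-coated wells · Buffer or medium – diluted human serum in Mg2+-EGTA GVB++ · Compound dosing – 5 µM each compound, pools of ten, 50 µM per pool · Schedule – 1 h serum-compound exposure at 37 °C · Measured by – Anti-C3 ELISA, OD 450 nm · Read-out basis – percent inhibition of C3 deposition onto LPS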
M1 antagonist: blocks the rat M1 muscarinic receptor response to acetylcholine; P08482; CHO-M1 cells, Fluo-4 calcium, ACh EC80 antagonist mode; active compounds read low; B-score at 10 µM; 3.4% of 64,000 active; AID 628;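 active = calcium fluorescence response, raw or row-and-column corrected B-score, differing from the plate sample mean either way at a set confidence level, mostly lower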
D1 mod: allosterically modulates the human D1 dopamine receptor; 5.9% of 58,000 active; HEK293 D1, CRE-luciferase, dopamine EC30 potentiation; actives deviate in either direction; B-score at 10 µM; P21728;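 active = luminescence count or its row- and column-corrected plate score outside the 99.7% band of the plate's sample wells, on either side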
Target sequence (P21728 whole entry, looked up): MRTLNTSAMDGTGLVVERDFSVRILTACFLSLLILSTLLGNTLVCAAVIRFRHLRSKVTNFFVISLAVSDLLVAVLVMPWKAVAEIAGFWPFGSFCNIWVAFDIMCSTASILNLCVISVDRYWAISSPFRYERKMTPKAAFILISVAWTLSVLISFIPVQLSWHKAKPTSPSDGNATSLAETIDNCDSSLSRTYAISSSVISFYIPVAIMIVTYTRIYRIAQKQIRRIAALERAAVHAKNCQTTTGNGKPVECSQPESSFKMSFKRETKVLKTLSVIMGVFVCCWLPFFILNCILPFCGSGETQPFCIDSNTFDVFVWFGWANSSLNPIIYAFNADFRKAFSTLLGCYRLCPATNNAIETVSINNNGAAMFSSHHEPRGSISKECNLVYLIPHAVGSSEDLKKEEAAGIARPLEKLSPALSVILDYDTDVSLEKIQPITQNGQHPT
The depositor's hits bear a star; ? = inconclusive; · = no result given.

SMILES	mHtt clearance	M1 ag	AP complement	M1 antagonist	D1 mod
CCn1c(SCC(=O)c2ccc(CNC(C)=O)o2)nnc1-c1cccs1	-29	0.086	·	2*	-0.054
COc1ccc(-c2csc(N3CCOCC3)n2)cc1OC	15	0.58	10	0.047	13*
O=C(/C=C/Nc1cccc(O)c1)c1ccccc1	·	0.45	-2	0.0018	-8.7*
C#CCNc1nc(C)nc2c1nnn2Cc1ccccc1F	-45	0.037	15	0.12	3.6
Cc1cccc(-c2c3c(=O)n(C)c(=O)n(C)c3c3c(C)cc(C)nn23)c1	·	0.18	2	0.53	3.6*
Cc1cccc(NC(=O)CCSc2nncn2C)c1	33	·	·	·	·
O=C(c1ccc(Br)o1)N1CCN=C1SCc1cccnc1	-1	-0.15	12	0.0055	1
CCN1CCN(c2ccc(NC(=O)Cc3ccccc3)cc2)CC1	-20	0.67	13	-0.3	-4.7*
CS(=O)(=O)c1ccc2nc(NC(=O)c3cccs3)sc2c1	·	-1.2	17	0.0092	-5.7*
Nc1ccc(C2CCCc3nonc32)c2nonc12 (centres undefined)	·	·	-4	·	-2.8*
CCOC(=O)c1[nH]c(C)c(C(=O)OCC)c1C	·	0.037	5	0.14	4.2
COc1ccc2[nH]cc(CCN=C3SCC(=O)N3C)c2c1	·	0.04	2	0.37	-0.2
Cc1ccc2cc(CCNC(=O)CC(C)C)c(=O)[nH]c2c1	·	0.012	10	1.1	·
O=C(Nc1c(C(=O)N2CCOCC2)cnn1-c1ccccc1)c1ccco1	4	·	1	·	·
CCn1c(SCC(=O)c2cc(OC)ccc2OC)nc2c1c(=O)n(C)c(=O)n2C	·	0.51	6	0.63	4.9*
COC(=O)CN(C#N)c1nc(SC)nc(N(C)C)n1	-35	-0.72	22	1.6	-0.26
COC(=O)c1oc2ccc(Br)cc2c1NC(=O)CCN1CCOCC1	·	0.4	2	1	-0.23
CCOCCn1c(SCc2ccccc2)nc2c1c(=O)[nH]c(=O)n2C	·	0.15	5	-0.27	0.26
CCCCCSc1nc2c(c(=O)[nH]c(=O)n2C)n1CC	·	0.3	24	0.22	9*
Nc1c(C(=O)NC2CC2)c2nc3ccccc3nc2n1-c1ccc2c(c1)OCO2	16	-0.54	13	-0.14	-1.3
COC(=O)c1sccc1-c1ccc(/C=N/OC(=O)c2ccccc2)o1	-4	·	·	·	·
CCOC(=O)CSc1nc(-c2cccs2)nc2c1c(=O)n(C)c(=O)n2C	·	0.33	9	-0.35	·
CCCCC(CC)Cn1c2nc3ccccc3nc2c2c(=N)oc(C)nc21 (centres undefined)	·	-0.5	4	-0.085	1.2
Cc1cc(C(=O)CN2C(=O)C3CC=CCC3C2=O)c(C)n1-c1ccccc1 (centres undefined)	·	-0.77	13	-0.065	-3.6*
O=C(NC1CCN(S(=O)(=O)c2ccccc2)CC1)C1CCCCC1	-48	·	·	·	·
SMILES	mHtt clearance	M1 ag	AP complement	M1 antagonist	D1 mod
CC(=O)Nc1c(C(=O)c2ccccc2)oc2ccccc12	·	0.038	-2	0.0064	6*
O=C(CSc1cccc(C(F)(F)F)c1)Nc1ccc(Cl)cc1Cl	3	·	·	·	·
Cc1nnc(C)n1N1C(=O)c2cccc3cccc(c23)C1=O	·	0.5	12	-0.7	-0.38
COc1cc(C2N(c3ccc(Cl)cc3)C(=O)C3CCCN32)cc(OC)c1OC (centres undefined)	67	-0.4	14	0.029	1
COc1ccc(-n2c(SCC(=O)NNC(=O)c3ccccc3C)nnc2-c2ccncc2)cc1	13	·	·	·	·
CCCCn1c2nc3ccccc3nc2c2c(=N)oc(C)nc21	·	3.9*	3	-0.2	6.6*
Cc1ccc(S(=O)(=O)c2cc3c(=O)n4ccccc4nc3n(CC3CCCO3)c2=N)cc1C (centres undefined)	·	0.46	0	-0.055	10*
COC(=O)C(C)N(C(=O)c1ccc(C(=O)c2ccccc2)cc1)c1c(C)cccc1C (centres undefined)	-5	·	·	·	·
CCOc1ccc(-c2cn(CCC#N)cn2)cc1	·	1.1	-12	2.1*	0.062
Cc1ccc(-c2nc3nc4ccccc4nc3n2Cc2ccco2)cc1	·	-0.84	-5	0.026	-3.3
CC1CCCC(C)N1C(=O)CSc1nnnn1Cc1ccccc1 (centres undefined)	·	0.48	-1	-0.57	6.1*
CCOc1ccc(N=CC2=C(O)CC(C)(C)CC2=O)cc1	14	-0.22	2	0.13	0.85
Cc1ccccc1-n1c(SCc2c(C)noc2C)nnc1-c1c[nH]c2ccccc12	49	-0.98	12	1.6	-6.2*
CCCC(c1nnnn1Cc1ccco1)N1CCN(C(=O)c2ccco2)CC1 (centres undefined)	·	-0.11	14	0.15*	-0.62
CCOC(=O)c1cccc(NC(=O)CSc2nnnn2CC)c1	-12	-0.98	10	0.028	-0.46
CN(Cc1ccccc1)S(=O)(=O)c1ccc2c(c1)OCCO2	-58	0.063	7	-0.47	-0.15
CCOc1ccc2nc(NC3=NCN(Cc4ccco4)CN3)nc(C)c2c1	·	-0.58	9	-0.023	0.016
O=c1c2ccccc2nnn1CSc1nnc2sc3ccccc3n12	-13	0.57	1	-0.99	-7.8*
CCOC(=O)N1CCC(NC(=O)CCC(=O)N2CCOc3ccc(C)cc32)CC1	-6	0.28	-1	3.3*	-0.88
O=C(c1ccco1)N1CCN(C(=O)c2cccn3c(=O)c4c5c(sc4nc23)CCCC5)CC1	·	1.1	-4	0.11	3.8*
Cn1c(N)c(C(=O)c2cc(-c3ccccn3)nc3ccccc23)c(=O)[nH]c1=O	·	-0.27	7	0.19	3
COc1cc(/C=N/n2cnnc2)ccc1OC(=O)c1cccnc1	13	-0.53	15	-0.73	-1.5
CCCc1sc(N/N=C/c2ccccn2)nc1-c1ccc(F)cc1	82*	·	·	·	·
N#CC1=C(N)C(C#N)(C#N)C2(C(=O)Nc3ccccc32)C2CCCC=C12 (centres undefined)	·	·	7	·	-6.2*
COc1ccc(C2(C(=O)NCCCN(C)C)CCOCC2)cc1	-237	2.6	10	0.24	0.61
SMILES	mHtt clearance	M1 ag	AP complement	M1 antagonist	D1 mod
Nc1ccc(CCc2nc3ccccc3o2)cc1	-1	-0.42	10	-0.81	-3.6*
COc1cccc(NC(=O)N(CCCN2CCOCC2)C(C)c2cc3ccccc3o2)c1 (centres undefined)	7	·	·	·	·
Cc1ccc(NC(=O)c2ccc(S(=O)(=O)N3CCCCC3)cc2)cc1	-31	·	·	·	·
CCOC(=O)c1c(NC(=O)COC(=O)c2c(C)noc2C)sc2c1CCC2	17	-0.85	3	1.2	0.39
Cc1cccc(N2CCN(C(=O)CCCSc3nc4ccccc4[nH]3)CC2)c1C	40	·	·	·	·
CN1CCN(S(=O)(=O)c2ccc(-c3ccc(Cl)cc3)cc2)CC1	26	-0.051	5	0.82	-4.9*
O=C(CCC1CCCC1)c1c(O)c2ccccc2oc1=O	·	8.2*	6	-2.1*	-3.1*
CCn1ncc(C2=NOC(C(=O)NCc3ccc(OC)cc3)C2)c1C (centres undefined)	·	-0.51	12	-0.041	0.018
Cc1noc(C)c1Cn1nc(C(=O)O)c2ccccc2c1=O	·	-0.71	-1	-0.061	·
CC1CCN(c2nc3c(c(=O)[nH]c(=O)n3C)n2CCSc2nc3ccccc3o2)CC1	·	-0.11	·	0.038	-0.82
